Test [1] is described as follows: Growth inhibition of human PC3 cells after 5 days by sulforhodamine B assay. In kind it is functional. The note with it: PC-3, 120 h. (In general: The SRB assay estimates cell density from bound dye.)
A further test deals with MDA-MB-231. The experiment in a line: Growth inhibition of human MDA-MB-231 cells after 5 days by sulforhodamine B assay. It counts as functional. The note with it: MDA-MB-231, 120 h.
The test system of the next test is ACHN. Briefly: Growth inhibition of human ACHN cells after 5 days by sulforhodamine B assay. It counts as functional. The note with it: 120 h.
Another test has as its system NCI-H23. Briefly: Growth inhibition of human NCI-H23 cells after 5 days by sulforhodamine B assay. It counts as functional. The note with it: NCI-H23, 120 h.
In a further test the test system is C2C12. The experiment in a line: Induction of RUNX transcriptional activation in mouse C2C12-6xOSE2 cells at 1 uM after 24 hrs by luciferase reporter assay relative to FGF-2. In kind it is functional. In a few lines: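 C2C12-6xOSE stable cells grown in DMEM with 10% FBS at 37°C, 5% CO2. Seeded at 1 × 10^4 cells/well; next day treated with compound or FGF-2 (1 µM each). After 24 h, luciferase measured with Bright-Glo. Activity expressed as percent of the FGF-2 positive-control response.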
For orientation: A reporter such as luciferase makes a cellular process visible.

Test [2] can be described thus: Growth inhibition of human HCT15 cells after 5 days by sulforhodamine B assay. In kind it is functional. To be noted: HCT-15, 120 h.
Another test concerns the target Histone deacetylase. Briefly: Inhibition of HDAC in human HeLa cell nuclear extract using Fluor de Lys as substrate incubated with compound for 30 mins by microtiter-plate reading flourimeter analysis. In kind it is protein assay.
The nature of test [3]: Growth inhibition of human NUGC3 cells after 5 days by sulforhodamine B assay. It counts as functional. The note with it: NUGC-3, 120 h.

One may read the GI50 as the concentration giving 50% growth inhibition. A lower GI50 goes with more potent growth inhibition. As usually defined, the IC50 is the point on the concentration scale where inhibition reaches its midpoint.

In the case of `O=C(/C=C/c1cccn(CCCc2cccnc2)c1=O)NO`, the GI50 in test [1] was greater than 10 µM; in the test on MDA-MB-231 it was greater than 10 µM; in the test on ACHN it was greater than 10 µM; in the test with NCI-H23 it was 5.21 µM; in test [2], greater than 10 µM; in test [3], greater than 10 µM. The same compound came in with an Activity in the test with C2C12 of 30%. Further, on Histone deacetylase, the IC50 worked out at 0.57 µM.

In the case of `O=C(/C=C/c1cccn(Cc2cccnc2)c1=O)NO`, the GI50 in test [1] came to 5.33 µM; in the test with MDA-MB-231 it was 10 µM; with ACHN, 4.16 µM; with NCI-H23, 6.7 µM; in test [2], 7.51 µM; in test [3], 5.94 µM. In addition, the Activity with C2C12 is 32.3%. Further, the half-maximal inhibitory concentration (IC50) at Histone deacetylase was 0.3 µM.

As to `O=C(/C=C/c1cccn(Cc2cccc(Br)c2)c1=O)NO`, the GI50 in test [1] came to 4.84 µM; in the test on MDA-MB-231 it was 3.07 µM; in the test on ACHN, 3.03 µM; in the test on NCI-H23, 3.04 µM; in test [2], 2.73 µM; in test [3] it was 2.78 µM. In addition, in the test on C2C12, the Activity was determined as 91.6%. Besides, the IC50 at Histone deacetylase came out at 0.38 µM.

As for `CCOc1ccccc1CCn1cccc(/C=C/C(=O)NO)c1=O`, the GI50 in test [1] was 4.92 µM; with MDA-MB-231 it was 3.89 µM; with ACHN, 3.59 µM; with NCI-H23, 4.92 µM; in test [2], 6.06 µM; in test [3] it was 3.92 µM. Also, the Activity in the test with C2C12 amounted to 30.9%. Also, the IC50 on Histone deacetylase amounted to 0.32 µM.

For the compound `COc1cccc(CCn2cccc(/C=C/C(=O)NO)c2=O)c1`, the GI50 was 5.87 µM in test [1]; 6.94 µM in the test on MDA-MB-231; 2.93 µM in the test on ACHN; 5.06 µM in the test on NCI-H23; greater than 10 µM in test [2]; 2.91 µM in test [3]. Moreover, the Activity in the test on C2C12 was 53.8%. Also, the IC50 on Histone deacetylase stood at 0.07 µM.

In the case of `CCOc1cccc(CCn2cccc(/C=C/C(=O)NO)c2=O)c1`, the GI50 in test [1] amounted to 1.34 µM; in the test on MDA-MB-231, 1.74 µM; in the test with ACHN it was 0.94 µM; with NCI-H23, 1.81 µM; in test [2], 0.92 µM; in test [3] it was 1.42 µM. The compound also gave an Activity in the test with C2C12 of 76.9%. Moreover, the IC50 on Histone deacetylase was 0.12 µM.

On to `CCc1ccc(CCCn2cccc(/C=C/C(=O)NO)c2=O)cc1`, for which the GI50 in test [1] amounted to 1.85 µM; in the test on MDA-MB-231, 2.88 µM; in the test on ACHN, 1.71 µM; in the test on NCI-H23 it was 2.15 µM; in test [2], 1.06 µM; in test [3], 1.74 µM. In the test on C2C12, this compound returned an Activity of 14.3%. For the same compound, the concentration for half-maximal inhibition (IC50) at Histone deacetylase is 0.31 µM.

With `O=C(/C=C/c1cccn(CCc2ccccn2)c1=O)NO`, the GI50 (in test [1]; in the test with MDA-MB-231; in the test with ACHN; with NCI-H23; in test [2]; in test [3]) was greater than 10 µM in each case. Also, the Activity in the test with C2C12 is listed as 26.7%. For the same compound, the IC50 at Histone deacetylase came out at 3.94 µM.

`COc1ccc(CCCn2cccc(/C=C/C(=O)NO)c2=O)cc1`: the concentration for 50% growth inhibition (GI50) in test [1] was 1.78 µM; in the test with MDA-MB-231, 1.36 µM; in the test with ACHN, 0.98 µM; in the test on NCI-H23 it was 1.31 µM; in test [2], 0.9 µM; in test [3], 0.97 µM. This compound registered an Activity in the test with C2C12 of 97.6%. Moreover, the IC50 on Histone deacetylase amounted to 0.14 µM.

`O=C(/C=C/c1cccn(CCCc2ccc(Br)cc2)c1=O)NO`: the GI50 in test [1] is 3.97 µM; with MDA-MB-231, 4.38 µM; with ACHN it was 4.19 µM; in the test with NCI-H23, 4.88 µM; in test [2], 7.45 µM; in test [3], 4.02 µM. This compound had an Activity in the test with C2C12 of 53.8%. In addition, at Histone deacetylase, the IC50 was determined as 0.21 µM.

Take `O=C(CCCCCCC(=O)Nc1ccccc1)NO` [VORINOSTAT]: the Activity in the test on C2C12 was 80.2%.

Values taken from ChEMBL document CHEMBL3425447, “Discovery of Orally Available Runt-Related Transcription Factor 3 (RUNX3) Modulators for Anticancer Chemotherapy by Epigenetic Activation and Protein Stabilization” (J Med Chem, 2015).
